{"source": "ChEMBL document CHEMBL4145619", "about": "“Computer-Assisted Discovery of Retinoid X Receptor Modulating Natural Products and Isofunctional Mimetics” (J Med Chem, 2018)", "key": {"[1]": {"biological_target": "T1, Nuclear receptor subfamily 1 group I member 3 (Homo sapiens, UniProt Q14994)", "T1 sequence (Q14994 whole entry)": "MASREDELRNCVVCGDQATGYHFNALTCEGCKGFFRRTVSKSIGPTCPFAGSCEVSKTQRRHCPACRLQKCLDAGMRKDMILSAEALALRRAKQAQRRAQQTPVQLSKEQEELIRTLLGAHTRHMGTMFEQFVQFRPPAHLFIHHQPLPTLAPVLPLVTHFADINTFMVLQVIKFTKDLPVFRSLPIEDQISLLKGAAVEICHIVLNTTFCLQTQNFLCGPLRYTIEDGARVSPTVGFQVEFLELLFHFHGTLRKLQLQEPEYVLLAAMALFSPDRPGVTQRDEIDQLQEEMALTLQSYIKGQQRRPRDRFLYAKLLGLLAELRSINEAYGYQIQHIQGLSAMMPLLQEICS", "test": "Transactivation of human Gal4-fused CAR LBD expressed in HEK293T cells at 30 uM after 12 to 14 hrs by dual-glo luciferase assay", "assay_type": "cell-based", "procedure,_shortened": "(§1)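 Single-concentration selectivity profiling in Gal4-hybrid reporter gene assays in HEK293T cells. Each nuclear receptor construct (RAR, PPAR, LXR, FXR, CAR, VDR, PXR, RXR) was tested at 30 μM.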"}, "[2]": {"biological_target": "T2, Vitamin D3 receptor (Homo sapiens) (UniProt P11473)", "T2 sequence (whole entry)": "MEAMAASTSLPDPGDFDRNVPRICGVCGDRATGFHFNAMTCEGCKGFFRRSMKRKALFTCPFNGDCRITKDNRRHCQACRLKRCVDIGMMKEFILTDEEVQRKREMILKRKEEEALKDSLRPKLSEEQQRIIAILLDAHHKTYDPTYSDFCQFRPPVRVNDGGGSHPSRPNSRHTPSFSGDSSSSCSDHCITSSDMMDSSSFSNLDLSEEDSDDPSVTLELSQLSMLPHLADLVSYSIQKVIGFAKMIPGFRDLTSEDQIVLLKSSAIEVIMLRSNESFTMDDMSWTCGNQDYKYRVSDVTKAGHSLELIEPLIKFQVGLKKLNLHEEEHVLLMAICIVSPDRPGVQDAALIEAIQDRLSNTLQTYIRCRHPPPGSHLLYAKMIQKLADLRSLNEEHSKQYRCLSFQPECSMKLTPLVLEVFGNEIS", "test": "Transactivation of human Gal4-fused VDR LBD expressed in HEK293T cells at 30 uM after 12 to 14 hrs by dual-glo luciferase assay", "assay_type": "cell-based", "procedure,_shortened": "as §1"}}, "note": "Active and inactive are the calls of the source. The rule behind the calls is not given here."}
{"smiles": "CC1=C2[C@H](/C=C(\\C)C(=O)O)CC[C@@H](C)[C@H]2CC1", "note": "[VALERENIC ACID]", "values": [{"measurement": "Activity", "setting": "[1]", "value": "Not Active"}, {"measurement": "Activity", "setting": "[2]", "value": "inactive"}]}
